MEKK2wt PB1 HTS: raises or lowers MEK5 binding to wildtype human MEKK2 PB1 domain | bead flow cytometry, Alexa488-MEK5 binding to MEKK2 WT; actives lie on both sides | binding response (% of control), % at 10 µM | hit rate 1.1% among 290,000 | AID 1531; in the data active means binding response below about 67% or above about 130%
PREPL inh: inhibits the human prolyl oligopeptidase-like enzyme; Q4J6C6; recombinant PREPL, fluorescence polarization activity-based probe; inhibition, % at 5.96 µM; hit rate 0.68% among 320,000; in the data active means inhibition above about 43%
MEKK2 mut-MEK5: signal of MEK5 binding to mutant human MEKK2 PB1 domain. bead flow cytometry, Alexa488-MEK5 binding to MEKK2 mutant. percent response, % at 10 µM. hit rate 0.35% among 290,000; in the data active means percent response above about 24%, passing the limit was not always enough
MEKK3 PB1 HTS: raises or lowers MEK5 binding to the human MEKK3 PB1 domain | Q99759 | hit rate 1.4% among 290,000 | AID 1529 | bead-based flow cytometry, Alexa488-MEK5 binding to MEKK3; actives lie on both sides; 0 = blocked by unlabeled MEK5, 100 = vehicle | binding response (% of control), % at 10 µM;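 active means binding response more than 3 SD above or below the average of its plate-row segment, actives on both sides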;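 further: Alexa488 bead fluorescence after subtracting the streptavidin-only scavenger bead signal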
Target sequence (Q99759 whole entry, looked up, the tested form may be a part): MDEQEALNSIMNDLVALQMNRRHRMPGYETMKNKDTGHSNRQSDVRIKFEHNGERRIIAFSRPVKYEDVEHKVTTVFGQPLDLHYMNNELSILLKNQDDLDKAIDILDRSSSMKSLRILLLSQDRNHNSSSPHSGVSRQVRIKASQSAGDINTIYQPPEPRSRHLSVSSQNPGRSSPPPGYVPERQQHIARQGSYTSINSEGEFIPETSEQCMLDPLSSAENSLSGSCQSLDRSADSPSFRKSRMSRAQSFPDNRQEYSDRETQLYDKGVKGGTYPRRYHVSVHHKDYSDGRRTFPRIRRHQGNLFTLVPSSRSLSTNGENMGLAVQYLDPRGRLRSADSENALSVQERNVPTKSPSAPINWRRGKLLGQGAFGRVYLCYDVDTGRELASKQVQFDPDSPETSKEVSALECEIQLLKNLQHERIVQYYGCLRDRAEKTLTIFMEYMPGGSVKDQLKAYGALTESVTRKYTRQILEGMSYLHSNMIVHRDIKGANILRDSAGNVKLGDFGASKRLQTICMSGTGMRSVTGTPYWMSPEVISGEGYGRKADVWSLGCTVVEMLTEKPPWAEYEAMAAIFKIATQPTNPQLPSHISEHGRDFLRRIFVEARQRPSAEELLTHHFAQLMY
Apaf-1 inh: blocks human Apaf-1 apoptosome activity; O14727; reconstituted apoptosome caspase-3 activity, DEVD-Rh110 fluorescence; inhibition, % at 20 µM; hit rate 0.71% among 330,000; AID 489030; active means inhibition of at least 40% at 20 µM
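System: reconstituted apoptosome with Apaf-1, cytochrome c, caspase-9, procaspase-3, dATP; Signal: Rh110 fluorescence intensity; Schedule: 30 min compound preincubation, 50 min activation, room temperature; Reagent: cytochrome c trigger plus (Z-DEVD)2-Rh110 caspase-3 substrate.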
UBC13 polyUb: human UBC13 polyubiquitination inhibition | P61088 | UBC13 polyubiquitin chain formation, TR-FRET | inhibition, % at 20 µM | hit rate 0.47% among 330,000 | AID 485273; in the data active means inhibition above about 45%, passing the limit was not always enough
MEKK2wt confirm: raises or lowers MEK5 binding to wildtype human MEKK2, retest | bead flow cytometry, Alexa488-MEK5 binding to MEKK2 WT; actives lie on both sides | binding response (% of control), % at 10 µM | hit rate 2.4% among 5,900 | shares compounds with MEKK3 PB1 HTS; in the data active means binding response below about 16% or above about 210%; inactive means in between
MEKK2mut confirm: signal of MEK5 binding to mutant human MEKK2, retest. shares compounds with MEKK3 PB1 HTS. bead flow cytometry, Alexa488-MEK5 binding to MEKK2 mutant. percent response, % at 10 µM. hit rate 2% among 5,900. AID 1893; in the data active means percent response mostly above about 71%, no sharp cut-off; inactive means mostly below about 38%;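 further: higher means compound restores mutant binding toward wildtype level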
MEKK3-MEK5 inh: confirmation of inhibitors of MEK5 binding to human MEKK3 | shares compounds with MEKK3 PB1 HTS | bead flow cytometry, Alexa488-MEK5 binding to MEKK3; active compounds read low | binding response (% of control), % at 10 µM | hit rate 1.8% among 5,900 | AID 1894;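 active means binding response below 72% of control, or above a set upper limit, though filed actives all read lower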;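 further: lower values mean stronger disruption of MEK5 binding to MEKK3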
Numbers stand for hits; [ ] = remark or other dose. An excerpt weighted towards active compounds, which were near 3.1% of everything screened.

What do the screens show for `O=C(N/N=C/c1c(O)n(-c2ccccc2Cl)c(=O)c2ccccc12)C1COc2ccccc2O1` (centres undefined)?
MEKK2wt PB1 HTS: inactive; PREPL inh: inactive; MEKK2 mut-MEK5: inactive; MEKK3 PB1 HTS: 137; Apaf-1 inh: inactive; UBC13 polyUb: inactive; MEKK2wt confirm: inactive; MEKK2mut confirm: inactive; MEKK3-MEK5 inh: inactive

What do the screens show for `Cc1ccc(CSCC(=O)NCc2cccnc2)cc1`?
MEKK2wt PB1 HTS: inactive; PREPL inh: inactive; MEKK2 mut-MEK5: inactive; MEKK3 PB1 HTS: 137.0; Apaf-1 inh: inactive; UBC13 polyUb: inactive; MEKK2wt confirm: inactive; MEKK2mut confirm: inactive; MEKK3-MEK5 inh: inactive

Results for CC(=O)Nc1ccc(NC(=S)NC(=O)/C=C/c2ccco2)cc1 ?
MEKK2wt PB1 HTS: 16[inhibitor]; PREPL inh: inactive; MEKK2 mut-MEK5: inactive; MEKK3 PB1 HTS: 40[inhibitor]; Apaf-1 inh: inactive; UBC13 polyUb: inactive; MEKK2wt confirm: inactive; MEKK2mut confirm: inactive; MEKK3-MEK5 inh: inactive

How did Cc1cccc(N2CCN(C(=O)C3CCN(S(=O)(=O)c4c(C)noc4C)CC3)CC2)c1C do in these assays?
MEKK2wt PB1 HTS: inactive; PREPL inh: inactive; MEKK2 mut-MEK5: inactive; MEKK3 PB1 HTS: inactive; Apaf-1 inh: inactive; UBC13 polyUb: inactive

Results for Cc1cc(C2=NNC(=NCCc3ccccc3)SC2)c(C)n1-c1c(C)n(C)n(-c2ccccc2)c1=O ?
MEKK2wt PB1 HTS: inactive; PREPL inh: inactive; MEKK2 mut-MEK5: inactive; MEKK3 PB1 HTS: 50[inhibitor]; Apaf-1 inh: inactive; UBC13 polyUb: inactive; MEKK2wt confirm: inactive; MEKK2mut confirm: inactive; MEKK3-MEK5 inh: inactive

What do the screens show for `COc1ccc(/C=N/NC(=O)CSc2n[nH]c(=O)[nH]c2=O)cc1`?
MEKK2wt PB1 HTS: inactive; PREPL inh: inactive; MEKK2 mut-MEK5: inactive; MEKK3 PB1 HTS: 74[inhibitor]; MEKK2wt confirm: inactive; MEKK2mut confirm: inactive; MEKK3-MEK5 inh: inactive

Results for OCCNc1nc2ccccc2n1CC(O)c1ccccc1 (centres undefined) ?
MEKK2wt PB1 HTS: inactive; PREPL inh: inactive; MEKK2 mut-MEK5: inactive; MEKK3 PB1 HTS: inactive; Apaf-1 inh: inactive; UBC13 polyUb: inactive

What do the screens show for `O=C1C(Nc2ccccc2)=C/C(=N/S(=O)(=O)c2cccs2)c2ccccc21`?
MEKK2wt PB1 HTS: inactive; PREPL inh: inactive; MEKK2 mut-MEK5: inactive; MEKK3 PB1 HTS: inactive

Results for CCn1cc(S(=O)(=O)NCc2ccc(OC)cc2)cn1 ?
MEKK2wt PB1 HTS: inactive; PREPL inh: inactive; MEKK2 mut-MEK5: inactive; MEKK3 PB1 HTS: inactive; Apaf-1 inh: inactive; UBC13 polyUb: inactive

How did Cc1cc(OCC(O)CN2CCN(c3ccccn3)CC2)cc(C)c1Cl (centres undefined) do in these assays?
MEKK2wt PB1 HTS: inactive; PREPL inh: inactive; MEKK2 mut-MEK5: inactive; MEKK3 PB1 HTS: inactive; Apaf-1 inh: inactive; UBC13 polyUb: inactive

Results for CCOC(=O)C1=C(O)c2ccccc2C(=O)/C1=C\c1ccc(C)cc1 ?
MEKK2wt PB1 HTS: inactive; PREPL inh: inactive; MEKK2 mut-MEK5: inactive; MEKK3 PB1 HTS: 68[inhibitor]; MEKK2wt confirm: inactive; MEKK2mut confirm: inactive; MEKK3-MEK5 inh: inactive

Results for O=C(Nc1nc2ccccc2s1)C1CCN(S(=O)(=O)c2cc([N+](=O)[O-])ccc2Cl)CC1 ?
MEKK2wt PB1 HTS: inactive; PREPL inh: inactive; MEKK2 mut-MEK5: inactive; MEKK3 PB1 HTS: inactive; Apaf-1 inh: inactive; UBC13 polyUb: inactive

What do the screens show for `O=C(NCc1ccc2c(c1)OCO2)C(=O)NCC(c1ccco1)N1CCN(c2ccccc2)CC1` (centres undefined)?
MEKK2wt PB1 HTS: inactive; PREPL inh: inactive; MEKK2 mut-MEK5: inactive; MEKK3 PB1 HTS: 136; Apaf-1 inh: inactive; UBC13 polyUb: inactive; MEKK2wt confirm: inactive; MEKK2mut confirm: inactive; MEKK3-MEK5 inh: inactive

What do the screens show for `CN(Cc1ccc(OCC(O)CN2CCCCC2)cc1)Cc1ccnc2ccccc12` (centres undefined)?
MEKK2wt PB1 HTS: 148; MEKK2 mut-MEK5: inactive; MEKK3 PB1 HTS: inactive; MEKK2wt confirm: inactive; MEKK2mut confirm: inactive; MEKK3-MEK5 inh: inactive

Screening results from PubChem BioAssay.
